Results reported in ChEMBL document CHEMBL1123210, “Cycloheximide analogues as potential anticonvulsants” (J Med Chem, 1986).
Active and inactive are the calls of the source.

Experiments:
Mus musculus [1] = assay: (§1) Compound was tested for maximal electroshock seizure test in mice 0.5 hr after administration.; assay type: functional
Mus musculus [2] = assay: Inhibition of maximal electroshock induced seizures in mice 4 hr after administration; Inactive.; assay type: functional, organism-based
Mus musculus [3] = species on record: Mus musculus; assay: Number of mice exhibiting toxicity out of four (4) mice was measured by using rotarod test.; assay type: organism-based; details: in vivo
Summary of the method: (§2)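 Neurotoxicity was scored in the rotorod test in mice given doses up to 600 mg/kg. The value is the number of animals out of four showing toxicity. It was recorded for both the initial screen and the repeat pentylenetetrazol screen.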

Mus musculus [4] = assay: (§3) Compound was tested for maximal electroshock seizure test in mice 4 hr after administration; IA is Inactive; assay type: functional, organism-based
Mus musculus [5] = assay: Compound was tested for subcutaneous pentylenetetrazole seizure test in mice after administration intraperitoneally at 0.5 hr; IA is Inactive; assay type: functional, organism-based
Mus musculus [6] = assay: Inhibition of subcutaneous pentylenetetrazole induced seizures in mice 4 hr following i.p. administration; Inactive.; assay type: functional, organism-based
Mus musculus [7] = assay: Number of mice exhibiting toxicity out of four (4) mice in repeated subcutaneous pentylenetetrazole seizure test was measured by using rotarod test; assay type: organism-based; details: in vivo; summary of the method: as §2
Mus musculus [8] = assay: (§4) Compound was tested for subcutaneous pentylenetetrazole seizure test in mice after administration intraperitoneally at 0.5h.; assay type: functional
Mus musculus [9] = assay: (§5) Compound was tested for the lowest dose which protected half of the mice in pentylenetetrazole seizure test 0.5 hr after ip administration of the compound; assay type: functional
Summary of the method: (§6)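 This was a repeat of the subcutaneous pentylenetetrazol screen in mice (85 mg/kg s.c.). Endpoint was prevention of clonic seizures, four animals per dose at 30, 100, 300 or 600 mg/kg. The value is the lowest dose at which at least half of the four animals were protected.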

Mus musculus [10] = assay: Compound was tested for maximal electroshock seizure test in mice 0.5 hr after administration; IA is Inactive; assay type: functional, organism-based
Mus musculus [11] = assay: (§7) Compound was tested for subcutaneous pentylenetetrazole seizure test in mice after administration intraperitoneally at 4h.; assay type: functional
Mus musculus [12] = assay: Compound was tested for the lowest dose which protected half of the mice in pentylenetetrazole seizure test 4 hr after ip administration of the compound; IA is Inactive; assay type: functional, organism-based; summary of the method: as §6
Mus musculus [13] = assay: Compound was tested for maximal electroshock seizure test in mice 0.5 hr after administration; IA is Inactivev; assay type: functional, organism-based
Mus musculus [14] = assay: Compound was tested for maximal electroshock seizure test in mice 4 hr after administration.; assay type: functional
Mus musculus [15] = assay: Compound was tested for subcutaneous pentylenetetrazole seizure test in mice after administration intraperitoneally at 4h.; IA is Inactive; assay type: functional, organism-based
Mus musculus [16] = assay: as §1; assay type: functional; remark: listed apart in the source
Summary of the method: (§8)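 Mice, four per dose level, screened at 30, 100, 300 and 600 mg/kg and read at 0.5 h and 4 h after dosing. End point is prevention of tonic hindlimb extension after maximal electroshock. Activity is the lowest dose at which at least one of four animals is protected.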

Mus musculus [17] = assay: as §3; assay type: functional, organism-based; summary of the method: as §8; remark: listed apart in the source
Mus musculus [18] = assay: as §4; assay type: functional; remark: listed apart in the source
Summary of the method: (§9)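 Mice, four per dose level, screened at 30, 100, 300 and 600 mg/kg and read at 0.5 h and 4 h after dosing. End point is prevention of minimal threshold (clonic) seizures induced by pentylenetetrazol 85 mg/kg sc. Activity is the lowest dose at which at least one of four animals is protected.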

Mus musculus [19] = assay: as §7; assay type: functional; summary of the method: as §9; remark: listed apart in the source
Mus musculus [20] = assay: as §5; assay type: functional; remark: listed apart in the source
Summary of the method: (§10)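 Repeat pentylenetetrazol screen (85 mg/kg sc, clonic seizure end point) in four mice per dose, at 30, 100, 300 and 600 mg/kg, read at 0.5 h and 4 h. The value is the lowest dose at which at least half of the four animals were protected. A few cases were rescreened at 100, 250, 450 and 600 mg/kg or used only three animals.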

Mus musculus [21] = assay: (§11) Compound was tested for the lowest dose which protected half of the mice in pentylenetetrazole seizure test 4 hr after ip administration of the compound; assay type: functional; summary of the method: as §10
Mus musculus [22] = assay: Compound was tested for the lowest dose which protected half of the mice in pentylenetetrazole seizure test 0.5 hr after ip administration of the compound; IA is Inactive; assay type: functional, organism-based; summary of the method: as §6
Mus musculus [23] = assay: as §11; assay type: functional; summary of the method: as §6; remark: listed apart in the source

CC1CCCC(C(=O)CC2CC(=O)N(C)C(=O)C2)C1=O (stereo in doubt; 2g)
MES (Mus musculus [1]): 600 mg/kg | MES (Mus musculus [2]): inactive

C[C@H]1CCCC([C@H](O)CC2CC(=O)N(C)C(=O)C2)[C@H]1O (stereo not given in full)
Toxicity (Mus musculus [3]): 0 | MES (Mus musculus [4]): inactive | scMet (Mus musculus [5]): inactive | scMet (Mus musculus [6]): inactive | MES (Mus musculus [1]): 600 mg/kg

O=C1CC(C[C@@H](O)C2CCCC[C@@H]2O)CC(=O)N1 (stereo not given in full)
Toxicity (Mus musculus [7]): 0 | Toxicity (Mus musculus [3]): 0 | scMet (Mus musculus [8]): 100 mg/kg | scMet (Mus musculus [6]): inactive | scMet (Mus musculus [9]): 600 mg/kg | MES (Mus musculus [10]): inactive | MES (Mus musculus [2]): inactive

C[C@H]1CC[C@H](O)C([C@H](O)CC2CC(=O)NC(=O)C2)C1 (stereo not given in full)
Toxicity (Mus musculus [7]): 0 | Toxicity (Mus musculus [3]): 0 | scMet (Mus musculus [8]): 30 mg/kg | scMet (Mus musculus [11]): 600 mg/kg | scMet (Mus musculus [9]): 30 mg/kg | MES (Mus musculus [12]): inactive | MES (Mus musculus [10]): inactive | MES (Mus musculus [2]): inactive

C[C@@H]1CC(C2CC(CC(=O)NCc3ccccc3)CC(=O)O2)[C@@H](O)[C@@H](C)C1 (stereo not given in full)
scMet (Mus musculus [5]): inactive | scMet (Mus musculus [6]): inactive | MES (Mus musculus [10]): inactive | MES (Mus musculus [2]): inactive

C[C@@H]1CC(C(=O)CC2CC(=O)N(C)C(=O)C2)C(=O)[C@@H](C)C1 (stereo not given in full)
Toxicity (Mus musculus [7]): 1 | Toxicity (Mus musculus [3]): 1 | scMet (Mus musculus [8]): 600 mg/kg | scMet (Mus musculus [6]): inactive | scMet (Mus musculus [9]): 600 mg/kg | MES (Mus musculus [13]): inactive | MES (Mus musculus [14]): 600 mg/kg

C[C@H]1CC([C@H](O)CC2CC(=O)N(C)C(=O)C2)[C@@H](O)[C@@H](C)C1 (stereo not given in full)
Toxicity (Mus musculus [3]): 0 | scMet (Mus musculus [5]): inactive | scMet (Mus musculus [6]): inactive | MES (Mus musculus [1]): 600 mg/kg | MES (Mus musculus [2]): inactive

C[C@H]1CC(C(=O)CC2CC(=O)NC(=O)C2)C(=O)[C@@H](C)C1 (stereo not given in full)
scMet (Mus musculus [5]): inactive | scMet (Mus musculus [6]): inactive | MES (Mus musculus [10]): inactive | MES (Mus musculus [2]): inactive

C[C@@H]1CCC(=O)C(C(=O)CC2CC(=O)NC2=O)C1 (stereo not given in full)
Toxicity (Mus musculus [7]): 1 | Toxicity (Mus musculus [3]): 2 | scMet (Mus musculus [8]): 600 mg/kg | scMet (Mus musculus [6]): inactive | scMet (Mus musculus [9]): 600 mg/kg | MES (Mus musculus [1]): 600 mg/kg | MES (Mus musculus [2]): inactive

C[C@H]1CCC(=O)C(C(=O)CC2CC(=O)NC(=O)C2)C1 (stereo not given in full)
scMet (Mus musculus [5]): inactive | scMet (Mus musculus [6]): inactive | MES (Mus musculus [10]): inactive | MES (Mus musculus [2]): inactive

O=C1CC(CC(=O)C2CCCCC2=O)C(=O)N1 (stereo not given)
Toxicity (Mus musculus [7]): 0 | Toxicity (Mus musculus [3]): 0 | scMet (Mus musculus [8]): 600 mg/kg | scMet (Mus musculus [15]): inactive | scMet (Mus musculus [9]): 600 mg/kg | MES (Mus musculus [10]): inactive | MES (Mus musculus [2]): inactive

C[C@H]1CC[C@H](O)C([C@H](O)CC2CC(=O)N(C)C(=O)C2)C1 (stereo not given in full)
Toxicity (Mus musculus [3]): 4 | scMet (Mus musculus [5]): inactive | scMet (Mus musculus [6]): inactive | MES (Mus musculus [1]): 600 mg/kg | MES (Mus musculus [2]): inactive

CN1C(=O)CC(C[C@@H](O)C2CCCC[C@@H]2O)CC1=O (stereo not given in full)
scMet (Mus musculus [5]): inactive | scMet (Mus musculus [6]): inactive | MES (Mus musculus [10]): inactive | MES (Mus musculus [2]): inactive

CN1C(=O)CC(CC(=O)C2CCCCC2=O)CC1=O (stereo in doubt; 2e)
scMet (Mus musculus [5]): inactive | scMet (Mus musculus [6]): inactive | MES (Mus musculus [10]): inactive | MES (Mus musculus [2]): inactive

C[C@H]1CCC(=O)C(C(=O)CC2CC(=O)N(C)C(=O)C2)C1 (stereo not given in full)
scMet (Mus musculus [5]): inactive | scMet (Mus musculus [6]): inactive | MES (Mus musculus [10]): inactive | MES (Mus musculus [2]): inactive

O=C1CC(CC(=O)C2CCCCC2=O)CC(=O)N1 (stereo not given)
Toxicity (Mus musculus [3]): 0 | scMet (Mus musculus [8]): 600 mg/kg | scMet (Mus musculus [6]): inactive | scMet (Mus musculus [9]): 600 mg/kg | MES (Mus musculus [10]): inactive | MES (Mus musculus [2]): inactive

C[C@@H]1CC([C@H](O)CC2CC(=O)NC(=O)C2)C(=O)[C@@H](C)C1 (stereo not given in full)
MES (Mus musculus [16]): 600 mg/kg | MES (Mus musculus [17]): inactive | scMet (Mus musculus [18]): 100 mg/kg | scMet (Mus musculus [19]): 300 mg/kg | scMet (Mus musculus [20]): 100 mg/kg | scMet (Mus musculus [21]): 300 mg/kg | Toxicity (Mus musculus [7]): 0 animals | Toxicity (Mus musculus [3]): 1

CC(=O)O[C@H](CC1CC(=O)N(C)C(=O)C1)C1C[C@@H](C)C[C@H](C)C1=O (stereo not given in full)
scMet (Mus musculus [5]): inactive | scMet (Mus musculus [6]): inactive | MES (Mus musculus [10]): inactive | MES (Mus musculus [2]): inactive

C[C@@H]1CCc2c(c(CC3CC(=O)NC(=O)C3)nn2-c2ccccc2)C1
Toxicity (Mus musculus [3]): 0 | scMet (Mus musculus [5]): inactive | scMet (Mus musculus [11]): 30 mg/kg | MES (Mus musculus [22]): inactive | MES (Mus musculus [10]): inactive | MES (Mus musculus [2]): inactive

C[C@H]1CCCC(C(=O)CC2CC(=O)NC(=O)C2)C1=O (stereo not given in full)
Toxicity (Mus musculus [7]): 0 | Toxicity (Mus musculus [3]): 0 | scMet (Mus musculus [8]): 300 mg/kg | scMet (Mus musculus [6]): inactive | MES (Mus musculus [9]): 100 mg/kg | MES (Mus musculus [10]): inactive | MES (Mus musculus [2]): inactive

C[C@H]1CC([C@H](O)CC2CC(=O)N(Cc3ccccc3)C(=O)C2)[C@@H](O)[C@@H](C)C1 (stereo not given in full)
scMet (Mus musculus [5]): inactive | scMet (Mus musculus [6]): inactive | MES (Mus musculus [10]): inactive | MES (Mus musculus [2]): inactive

C[C@H]1CC([C@H](O)CC2CC(=O)NC(=O)C2)[C@@H](O)[C@@H](C)C1 (stereo not given in full)
Toxicity (Mus musculus [7]): 0 | Toxicity (Mus musculus [3]): 1 | scMet (Mus musculus [8]): 100 mg/kg | scMet (Mus musculus [11]): 600 mg/kg | scMet (Mus musculus [9]): 100 mg/kg | scMet (Mus musculus [23]): 600 mg/kg | MES (Mus musculus [10]): inactive | MES (Mus musculus [2]): inactive
